Assay outcomes deposited in PubChem by several laboratories.
Rows were chosen to be rich in hits. Some 3.3% of all compounds tested hit in one or more screens of this group.
NFkB transloc pot: enhances IL-1B driven NFkB nuclear translocation. HUVEC IL-1B NFkB p65 nuclear translocation imaging. activation, % at 2 µM. 94,000 compounds, 0.3% hits;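 active means activation above 40%, about the mean plus 3 SD, also judged a hit on visual image review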;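 further: percent activation is computed from the nuclear over cytoplasmic p65 intensity ratio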
FAK blocker: FAK (human) kinase inhibition; Q05397; biochemical FAK kinase activity assay; 97,000 compounds, 0.84% hits; AID 727; inhibition, %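 (tested at 7 µM)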; in the data active means inhibition above about 19%
NFkB transloc inh: blocks IL-1B driven NFkB nuclear translocation in HUVEC cells; AID 796; inhibition, % at 2 µM; 94,000 compounds, 0.43% hits; HUVEC IL-1B NFkB p65 nuclear translocation imaging;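 active means inhibition above about 30% together with a positive call from visual inspection of the well image, limit read from the data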;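 further: nuclear over cytoplasmic p65 intensity ratio measured by imaging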
HUVEC tox IL1B: toxic to HUVEC cells under IL-1B stimulation. HUVEC cell count loss, Hoechst imaging, IL-1B stimulated. cell count reduction, % at 2 µM. 94,000 compounds, 0.41% hits. AID 845;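 active means cell count reduction more than 3 SD above the screen-wide mean, cut at about 70% in these data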
Measles CPE: protection of cells from measles virus. AID 841. Measles virus-infected cells, CPE protection, absorbance. 140,000 compounds, 1.5% hits. protection (pct of control), % at 4 µM; in the data active means protection mostly above about 24%, no sharp cut-off; inactive means mostly below about 26%
Rev-RRE block: inhibitors of HIV-1 Rev-RRE RNA interaction | inhibition, % at 8 µM | Rev peptide-RRE RNA binding, FRET | P05866 | 97,000 compounds, 0.79% hits;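 active means inhibition above the screen-wide mean plus 3 SD, cut at about 35% in these data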
Target sequence (P05866 whole entry, looked up): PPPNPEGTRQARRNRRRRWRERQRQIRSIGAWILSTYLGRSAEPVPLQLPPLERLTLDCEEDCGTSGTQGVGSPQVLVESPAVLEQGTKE
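Test system – labelled RRE RNA duplex and labelled Rev peptide · Reagent – labelled Rev peptide · Doses – one concentration, 8 µM nominal · Incubation – 5 + 15 min at 25 °C · Signal – FRET fluorescence readout · Read-out basis – % inhibition of FRET ratio versus controls · Control set – DMSO wells as 0% and neomycin B wells as 100% inhibition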
Numbers stand for hits; i = inactive; nt = no result shown; [ ] = remark or other dose.

SMILES | NFkB transloc pot | FAK blocker | NFkB transloc inh | HUVEC tox IL1B | Measles CPE | Rev-RRE block
CCCNC(=O)Cn1cnc2sc(C(=O)Nc3cc(OC)c(OC)c(OC)c3)c(C)c2c1=O | i | i | i | i | i | i
O=[N+]([O-])c1cc(/C=N/n2c(-c3cccnc3)n[nH]c2=S)ccc1Cl | nt | nt | nt | nt | 28.6 | nt
C=CCn1c2ccccc2n2nc(C)c(=O)nc12 | i | i | i | i | 38 | i
Cc1c(-n2cc(C(=O)c3cc(Cl)ccc3O)cc(C#N)c2=O)c(=O)n(-c2ccccc2)n1C | i | i | i | i | i | 83[fluorescence artefact?]
CCOC(=O)c1cnc2c(-c3ccccc3)c(C)nn2c1N | i | i | i | i | i | i
C/C(=N\NC(=O)CCCOc1ccc(Cl)cc1C)c1ccc(C)o1 | nt | nt | nt | nt | i | nt
COC(=O)c1ccccc1NC(=S)NC(=O)COc1ccccc1Cl | i | i | i | i | i | i
Cc1ncsc1CCOC(=O)C1C2CC3CC(C2)CC1C3 (stereo not given) | nt | nt | nt | nt | i | nt
COc1ccc(O)c(C(=O)c2cc(C#N)c(=O)n(CCN3CCOCC3)c2)c1 | i | i | i | i | i | i
CCCNC(=O)Cn1cnc2sc(C(=O)NCCN(CC)CC)c(C)c2c1=O | i | i | i | i | 37 | i
N#Cc1c(Sc2ncc(C(F)(F)F)cc2Cl)nsc1C/C=N\OCc1ccccc1Br | nt | i | nt | nt | i | 69.2
Cc1cc(/C=C2/SC(=S)N(c3cccc(Cl)c3)C2=O)c(C)n1-c1cccnc1 | i | i | i | i | nt | 39
CCCCCCc1cc2cc(C(=O)NCc3ccccc3)c(=N)oc2cc1O | i | i | i | i | i | 104[fluorescence artefact?]
COCCn1c(SCC(=O)N2CC(=O)Nc3ccccc32)nc2ccccc21 | nt | nt | nt | nt | i | nt
O=c1ccc(/C=C/c2ccccc2)nn1Cc1ccccc1Cl | nt | i | nt | nt | i | i
O=C1NC2(CCCCC2)N=C1c1ccc(F)cc1 | i | i | i | i | i | i
CC(NC(=O)c1ccc(F)cc1)c1ccccc1 (stereo not given) | i | i | i | i | 38 | i
COc1cc(C)c(Br)cc1S(=O)(=O)N1CCCC1 | i | i | i | i | 30.2 | i
CCN(CC)C(=O)Cn1cnc2sc(C(=O)Nc3cc(OC)c(OC)c(OC)c3)c(C)c2c1=O | 42 | i | i | i | i | i
CC(C)(C)N=C1SCC(C)(/C=N/O)S1 (stereo not given) | i | i | i | i | 55 | i
CC(=O)Nc1nc2n(n1)C(c1ccc(Cl)cc1)C=C(C)N2 (stereo not given) | i | i | i | i | i | i
CCCOC1OC(=O)c2c1ccc(OC)c2OC (stereo not given) | nt | nt | nt | nt | i | nt
CCN(c1ccccc1)S(=O)(=O)c1ccc(OCC(=O)Nc2cc(C)on2)cc1 | i | i | i | i | i | i
Cc1ccccc1C1C(C#N)=C2NC(=O)c3c(sc4c3CCCCC4)N2C2=C1C(=O)CC(C)(C)C2 (stereo not given) | i | i | i | i | i | 40
CC(C)NC(=O)C1CCCN(c2nnc(-n3cccc3)s2)C1 (stereo not given) | i | i | i | i | i | i
SMILES | NFkB transloc pot | FAK blocker | NFkB transloc inh | HUVEC tox IL1B | Measles CPE | Rev-RRE block
CN(C)c1nc(OCCOC(=O)COc2ccc(Cl)cc2Cl)nc(N(C)C)n1 | nt | nt | nt | nt | i | nt
Cc1cc(=O)[nH]c(-n2[nH]c3c(c2=O)CCCC3)n1 | i | i | i | i | i | i
CCCCC(CC)CNC(=O)C(=O)c1ccccc1NC(C)=O (stereo not given) | nt | nt | nt | nt | i | nt
N=C1C(=O)OCC1c1ccccc1NC(=O)CN1CCOCC1 (stereo not given) | nt | nt | nt | nt | i | nt
Cc1c(NC(=O)C2CCN(S(=O)(=O)c3ccc(Cl)cc3)CC2)c(=O)n(-c2ccccc2)n1C | i | i | i | i | 62 | i
COCCCNC(=O)CS(=O)Cc1nc(-c2cccc(OC)c2)oc1C (stereo not given) | i | i | i | i | 39 | i
O=c1c(/C=C(\O)c2ccccc2)nc2ccccc2n1-c1ccccc1 | i | i | i | i | i | 98.2[fluorescence artefact?]
C/C(N)=C(/C#N)C(=O)COC(=O)c1cc(S(=O)(=O)N2CCCCC2)ccc1C | i | i | i | i | i | i
COc1nc(N(CC(N)=O)S(=O)(=O)c2ccccc2)nc(C)c1Cl | i | i | i | i | 29 | i
CCOCCCn1cnc2c(c1=O)c1nc3ccccc3nc1n2-c1ccccc1 | i | i | i | i | 43 | i
Cc1cc(F)ccc1NCC(=O)Nc1ccccc1Br | nt | nt | nt | nt | 50 | nt
Cc1cccc(C)c1NC(=O)CSc1cc(C(=O)c2nccn2C)c2ccccc2n1 | nt | nt | nt | nt | i | nt
COC(=O)C1=C(C)NC(=O)C1(NC(=O)CN1CCCC1=O)C(F)(F)F (stereo not given) | i | i | i | i | 41 | i
Nc1ccccc1C#CCCCCO | nt | nt | nt | nt | i | nt
CCOC(=O)N1CC=C2C(C#N)=C(N)C(C#N)(C#N)[C@H](c3ccccc3OCC)[C@H]2C1 | i | i | i | i | i | i
O=C(O)C1C2C=CC(O2)C1C(=O)Nc1ccc(S(=O)(=O)N2CCc3ccccc32)cc1 (stereo not given) | i | i | 49 | i | i | i
Cc1cc(C)c(S(=O)(=O)N2CCCOC2CNC(=O)C(=O)NCc2ccncc2)c(C)c1 (stereo not given) | nt | nt | nt | nt | i | nt
CNc1nnc(-c2cc3ccccc3oc2=O)s1 | i | i | i | i | i | 52
O=C(Nc1ccccc1F)c1ccc(-n2cncn2)nc1 | i | i | i | i | i | i
CCC(=O)Nc1nc2n(n1)C(c1ccc(OC)cc1)C=C(c1ccccc1)N2 (stereo not given) | i | i | i | i | i | 45
Cc1nc2ccc(NC(=O)c3ccc([N+](=O)[O-])cc3)cc2s1 | nt | nt | nt | nt | i | nt
O=C(NNS(=O)(=O)c1ccccc1)C(O)(c1ccccc1)c1ccccc1 | nt | nt | nt | nt | 63.2 | nt
COc1ccc(C2=NOC(C(=O)NC(C)C)C2)cc1 (stereo not given) | i | i | i | i | i | i
CCN1C(=O)C(F)(CC)C(=O)c2ccccc21 (stereo not given) | nt | nt | nt | nt | i | nt
COc1ccc(C2CC(=O)C=C(NCCC(C)C)C2)cc1 (stereo not given) | 52 | i | i | i | i | i
SMILES | NFkB transloc pot | FAK blocker | NFkB transloc inh | HUVEC tox IL1B | Measles CPE | Rev-RRE block
O=c1cc(-c2ccccc2)[nH][nH]1 | i | i | i | i | i | i
Cn1c(COc2ccc3ccccc3c2)nnc1SCC(N)=O | i | i | i | i | i | i
CS(=O)(=O)N1CCN(C(=O)c2csc3ccccc23)CC1 | i | i | i | i | 61 | i
COc1cc(OC)c(-c2nc3c[n+](CC(=O)c4ccccc4)ccc3n2C)cc1OC | i | i | i | i | 38 | i
COc1ccc(NC(=O)C(NC(=O)c2ccc(=O)[nH]c2)c2ccc(C)cc2)cc1 (stereo not given) | nt | nt | nt | nt | 32.8 | nt
CC(C)(C)c1cc(NC(=O)CSc2nncs2)n(-c2ccccc2)n1 | nt | nt | nt | nt | i | nt
CS(=O)(=O)N(Cc1ccccc1)c1ccc(C(=O)NCc2ccccc2)cc1 | i | i | i | i | 44 | i
CS(=O)(=O)Nc1nc2n(n1)C(c1ccccc1)C=C(c1ccc(Br)cc1)N2 (stereo not given) | i | i | i | i | i | 61
Nn1c(SC/C=C/c2ccccc2)nnc1-c1cccnc1 | i | i | i | i | 26 | i
COc1ccc(O)c(C(=O)c2cc(C#N)c(=O)n(-c3c(C)n(C)n(-c4ccccc4)c3=O)c2)c1 | i | i | i | i | i | 92[fluorescence artefact?]
